Test results taken from ChEMBL document CHEMBL3272173, “Synthesis and biological activity of peptide antagonists of luliberin (luteinizing hormone-releasing hormone)” (J Med Chem, 1979).
Peptide text beside a SMILES is read from it.

How the values were obtained:
[1] = biological target: T1, Gonadotropin-releasing hormone receptor (Rattus norvegicus) (UniProt P30969); assay: In vitro antagonist activity at GNRHR in CD rat anterior pituitary gland assessed as inhibition of LH-RH-stimulated LH release at compound to LH-RH molar ratio of 4000 after 4 hrs by radioimmunoassay; settings: concentration not given here
T1 sequence (whole entry): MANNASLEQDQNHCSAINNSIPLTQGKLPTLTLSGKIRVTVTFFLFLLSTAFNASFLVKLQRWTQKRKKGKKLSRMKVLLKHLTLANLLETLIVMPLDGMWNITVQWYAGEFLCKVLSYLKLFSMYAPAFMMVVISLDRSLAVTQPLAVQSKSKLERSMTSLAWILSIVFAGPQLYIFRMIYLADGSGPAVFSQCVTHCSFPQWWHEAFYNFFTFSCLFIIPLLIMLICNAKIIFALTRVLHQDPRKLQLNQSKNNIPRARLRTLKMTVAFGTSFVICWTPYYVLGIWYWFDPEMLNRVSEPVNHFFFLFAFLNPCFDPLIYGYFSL
How it was run: (§1)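 Anterior pituitaries from diestrus CD rats (200-250 g) were dissociated enzymatically (collagenase, hyaluronidase, then Viokase). Cells were cultured 4 days at 1.67 × 10^5 cells/mL in DME with 10% horse serum and 2.5% fetal calf serum, then washed serum-free. Duplicate cultures received LH-RH (2-5 × 10^-10 M) with a single analogue concentration in serum-free DME for 4 h at 37 °C. LH in the medium was measured by RIA and reported as % inhibition of LH-RH-stimulated release.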

[2] = biological target: T1, Gonadotropin-releasing hormone receptor (Rattus norvegicus); assay: In vitro antagonist activity at GNRHR in CD rat anterior pituitary gland assessed as inhibition of LH-RH-stimulated LH release at compound to LH-RH molar ratio of 57 after 4 hrs by radioimmunoassay; settings: concentration not given here; how it was run: as §1
Rattus norvegicus [3] = assay: Antiovulatory activity in sc dosed CD rat assessed as blockade of ovulation administered as six doses at 1200, 1230, 1300, 1350, 1400 and 1450 hrs during proestrus stage measured during estrus stage by dissecting microscopic analysis; type: functional
How it was run: (§2)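 Cycling Charles River CD rats were given six subcutaneous injections of analogue in 0.1 mL propylene glycol on the afternoon of proestrus, and controls received vehicle alone. Rats were killed the next morning (estrus). Ovulating animals were scored and ova in the oviducts were counted under a dissecting microscope.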

Rattus norvegicus [4] = assay: Antiovulatory activity in CD rat assessed as blockade of ovulation at 1 mg, sc administered as six doses at 1200, 1230, 1300, 1350, 1400 and 1450 hrs during proestrus stage measured during estrus stage by dissecting microscopic analysis; type: functional; how it was run: as §2
[5] = biological target: T1, Gonadotropin-releasing hormone receptor (Rattus norvegicus); assay: In vitro antagonist activity at GNRHR in CD rat anterior pituitary gland assessed as ratio of molar concentration of compound to LH-RH for inhibition of LH-RH-stimulated LH release after 4 hrs by radioimmunoassay
How it was run: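 Monolayers were cultured 4 days from dissociated anterior pituitary cells of diestrus CD rats. They were exposed in duplicate to LH-RH (2-5 × 10^-10 M) plus multiple analogue concentrations in serum-free DME for 4 h at 37 °C. LH in the medium was measured by radioimmunoassay. The ED50 molar ratio is the analogue:LH-RH molar ratio giving 50% inhibition of LH-RH-stimulated LH release.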

[6] = biological target: T1, Gonadotropin-releasing hormone receptor (Rattus norvegicus); assay: In vitro antagonist activity at GNRHR in CD rat anterior pituitary gland assessed as inhibition of LH-RH-stimulated LH release at compound to LH-RH molar ratio of 28 after 4 hrs by radioimmunoassay; settings: concentration not given here; how it was run: as §1
[7] = biological target: T1, Gonadotropin-releasing hormone receptor (Rattus norvegicus); assay: In vitro antagonist activity at GNRHR in CD rat anterior pituitary gland assessed as inhibition of LH-RH-stimulated LH release at compound to LH-RH molar ratio of 200 after 4 hrs by radioimmunoassay; settings: concentration not given here; how it was run: as §1
Rattus norvegicus [8] = assay: Antiovulatory activity in CD rat assessed as blockade of ovulation at 3 mg, sc administered as six doses at 1200, 1230, 1300, 1350, 1400 and 1450 hrs during proestrus stage measured during estrus stage by dissecting microscopic analysis; type: functional; how it was run: as §2
Rattus norvegicus [9] = assay: Antiovulatory activity in CD rat assessed as blockade of ovulation at 5 mg, sc administered as six doses at 1200, 1230, 1300, 1350, 1400 and 1450 hrs during proestrus stage measured during estrus stage by dissecting microscopic analysis; type: functional; how it was run: as §2
[10] = biological target: T1, Gonadotropin-releasing hormone receptor (Rattus norvegicus); assay: In vitro antagonist activity at GNRHR in CD rat anterior pituitary gland assessed as inhibition of LH-RH-stimulated LH release at compound to LH-RH molar ratio of 20 after 4 hrs by radioimmunoassay; settings: concentration not given here; how it was run: as §1
[11] = biological target: T1, Gonadotropin-releasing hormone receptor (Rattus norvegicus); assay: In vitro antagonist activity at GNRHR in CD rat anterior pituitary gland assessed as inhibition of LH-RH-stimulated LH release at compound to LH-RH molar ratio of 10 after 4 hrs by radioimmunoassay; settings: concentration not given here; how it was run: as §1
Rattus norvegicus [12] = assay: Antiovulatory activity in CD rat assessed as blockade of ovulation at 0.3 mg, sc administered as six doses at 1200, 1230, 1300, 1350, 1400 and 1450 hrs during proestrus stage measured during estrus stage by dissecting microscopic analysis; type: functional; how it was run: as §2

CC(C)C[C@H](NC(=O)CNC(=O)[C@H](Cc1ccc(O)cc1)NC(=O)[C@H](CO)NC(=O)[C@H](Cc1c[nH]c2ccccc12)NC(=O)[C@H](Cc1cnc[nH]1)NC(=O)OCc1ccccc1)C(=O)N[C@@H](CCCNC(=N)N)C(=O)N1CCC[C@H]1C(=O)NCC(=O)O (HELM PEPTIDE1{[O=C(OCc1ccccc1)[*:2]].H.W.S.Y.G.L.R.P.G}$$$$V2.0)
inhibition [1]: 17%

CCNC(=O)[C@@H]1CCCN1C(=O)[C@H](CCCNC(=N)N)NC(=O)[C@H](CC(C)C)NC(=O)[C@@H](Cc1ccccc1)NC(=O)[C@H](Cc1ccc(O)cc1)NC(=O)[C@H](CO)NC(=O)[C@H](Cc1c[nH]c2ccccc12)NC(=O)[C@H](COCc1ccccc1)NC(=O)OC(C)(C)C.Cl
inhibition [2]: 91% | ED50 (Rattus norvegicus [3]): >10 mg | inhibition (INH) (Rattus norvegicus [4]): 0% | ED50 [5]: 19 molar ratio

CC(=O)O.CCNC(=O)[C@@H]1CCCN1C(=O)[C@H](CCCNC(=N)N)NC(=O)[C@H](CC(C)C)NC(=O)[C@@H](CCC(N)=O)NC(=O)[C@H](Cc1ccc(O)cc1)NC(=O)[C@H](CO)NC(=O)[C@H](Cc1c[nH]c2ccccc12)NC(=O)[C@H](CCC(N)=O)NC(=O)OCc1ccccc1
inhibition [6]: 77% | ED50 (Rattus norvegicus [3]): >1 mg | inhibition (INH) (Rattus norvegicus [4]): 20%

CCNC(=O)[C@@H]1CCCN1C(=O)[C@H](CCCNC(=N)N)NC(=O)[C@H](CC(C)C)NC(=O)[C@@H](CCSC)NC(=O)[C@H](Cc1ccc(O)cc1)NC(=O)[C@H](CO)NC(=O)[C@H](Cc1c[nH]c2ccccc12)NC(=O)[C@H](CCC(N)=O)NC(=O)OCc1ccccc1.Cl
ED50 (Rattus norvegicus [3]): 3 mg | inhibition [7]: 85% | inhibition (INH) (Rattus norvegicus [8]): 60%

CC(=O)O.CCNC(=O)[C@@H]1CCCN1C(=O)[C@H](CCCNC(=N)N)NC(=O)[C@H](CC(C)C)NC(=O)[C@@H](Cc1ccccc1)NC(=O)[C@H](Cc1ccc(O)cc1)NC(=O)[C@H](CO)NC(=O)[C@H](Cc1c[nH]c2ccccc12)NC(=O)[C@H](CCC(N)=O)NC(=O)OCc1ccccc1
inhibition (INH) (Rattus norvegicus [9]): 0% | ED50 (Rattus norvegicus [3]): >5 mg

CCNC(=O)[C@@H]1CCCN1C(=O)[C@H](CCCNC(=N)N)NC(=O)[C@H](CC(C)C)NC(=O)[C@@H](Cc1c[nH]c2ccccc12)NC(=O)[C@H](Cc1ccc(O)cc1)NC(=O)[C@H](CO)NC(=O)[C@H](Cc1c[nH]c2ccccc12)NC(=O)[C@@H](NC(=O)OCc1ccccc1)[C@@H](C)CC.Cl
inhibition (INH) (Rattus norvegicus [9]): 0% | ED50 (Rattus norvegicus [3]): >5 mg | inhibition [10]: 100% | ED50 [5]: 1.5 molar ratio

CC(C)C[C@H](NC(=O)[C@@H](Cc1ccccc1)NC(=O)[C@H](Cc1ccc(O)cc1)NC(=O)[C@H](CO)NC(=O)[C@H](Cc1c[nH]c2ccccc12)NC(=O)[C@H](COCc1ccccc1)NC(=O)OCc1ccccc1)C(=O)N[C@@H](CCCNC(=N)N)C(=O)N1CCC[C@H]1C(=O)NCC(N)=O.Cl
inhibition [11]: 90% | ED50 (Rattus norvegicus [3]): >3 mg | ED50 [5]: 1.5 molar ratio | inhibition (INH) (Rattus norvegicus [8]): 40%

CC(=O)O.CCNC(=O)[C@@H]1CCCN1C(=O)[C@H](CCCNC(=N)N)NC(=O)[C@H](CC(C)C)NC(=O)[C@H](NC(=O)[C@H](Cc1ccc(O)cc1)NC(=O)[C@H](CO)NC(=O)[C@H](Cc1c[nH]c2ccccc12)NC(=O)[C@H](CCC(N)=O)NC(=O)OCc1ccccc1)[C@@H](O)c1ccccc1
ED50 (Rattus norvegicus [3]): 0.1 mg | inhibition (INH) (Rattus norvegicus [12]): 100%
